Measurements as given in ChEMBL document CHEMBL1255417, “Correlation between in vitro activity of posaconazole and in vivo efficacy against Rhizopus oryzae infection in mice” (Antimicrob Agents Chemother, 2010).
In brackets after ≈: the same amount, converted by molar mass. Activity calls are given as the source filed them. No cut-off for these calls is given here.

Tests used:
Rhizopus arrhizus [1] = test: Antifungal activity against drug-intermediate Rhizopus oryzae UTHSC 05-3032 by broth microdilution method; assay type: functional
Method in brief: (§1)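 Broth microdilution MIC in µg/ml, run per the CLSI (formerly NCCLS) guideline for filamentous fungi, M38-A2.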

Rhizopus arrhizus [2] = test: Antifungal activity against drug-susceptible Rhizopus oryzae UTHSC 412-546 at 5 ug by disk diffusion assay; assay type: functional; conditions: read-out: DIZ
Rhizopus arrhizus [3] = test: Antifungal activity against drug-susceptible Rhizopus oryzae UTHSC 06-1080 by broth microdilution method; assay type: functional
Method in brief: (§2)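 Posaconazole MIC in ug/ml, determined by broth microdilution following the CLSI guidelines for moulds (M38-A2).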

Rhizopus arrhizus [4] = test: Antifungal activity against drug-susceptible Rhizopus oryzae UTHSC 06-4336 by broth microdilution method; assay type: functional; method in brief: as §2
Rhizopus arrhizus [5] = test: Antifungal activity against drug-intermediate Rhizopus oryzae UTHSC 07-365 by broth microdilution method; assay type: functional; method in brief: as §1
Rhizopus arrhizus [6] = test: Antifungal activity against drug-susceptible Rhizopus oryzae infected in OF1 mouse assessed as mouse survival at 30 mg/kg, po bid treated 24 hrs after fungal infection; assay type: functional
Rhizopus arrhizus [7] = test: Antifungal activity against drug-susceptible Rhizopus oryzae UTHSC 04-1241 at 5 ug by disk diffusion assay; assay type: functional; conditions: read-out: DIZ
Method in brief: (§3)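 Neo-Sensitabs tablet diffusion on Mueller-Hinton agar, following guidelines for molds; 9 mm tablets containing 5 µg posaconazole; inhibition zone diameter measured in mm; zone breakpoints applied at 24 h.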

Rhizopus arrhizus [8] = test: Antifungal activity against drug-intermediate Rhizopus oryzae UTHSC 05-114 after 24 to 48 hrs; assay type: functional
Rhizopus arrhizus [9] = test: Antifungal activity against drug-susceptible Rhizopus oryzae UTHSC 03-511 by broth microdilution method; assay type: functional
Method in brief: (§4)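 CLSI broth microdilution for filamentous fungi (M38-A2); MIC recorded in µg/ml against clinical isolates; breakpoints applied at 24 h.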

Rhizopus arrhizus [10] = test: Antifungal activity against drug-susceptible Rhizopus oryzae UTHSC 06-1351 at 5 ug by disk diffusion assay; assay type: functional; conditions: read-out: DIZ
Method in brief: (§5)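 Neo-Sensitabs tablet diffusion on Mueller-Hinton agar, run per the mould guidelines. Tablets are 9 mm in diameter and carry 5 ug posaconazole. The read-out is the inhibition zone diameter in mm.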

Rhizopus arrhizus [11] = test: Antifungal activity against drug-susceptible Rhizopus oryzae UTHSC 05-3132 at 5 ug by disk diffusion assay; assay type: functional; conditions: read-out: DIZ; method in brief: as §5
Rhizopus arrhizus [12] = test: Antifungal activity against drug-susceptible Rhizopus oryzae UTHSC 03-1826 by broth microdilution method; assay type: functional; method in brief: as §1
Rhizopus arrhizus [13] = test: Antifungal activity against drug-susceptible Rhizopus oryzae UTHSC 03-228 by broth microdilution method; assay type: functional; method in brief: as §1
Rhizopus arrhizus [14] = test: Antifungal activity against drug-susceptible Rhizopus oryzae UTHSC 06-731 at 5 ug by disk diffusion assay; assay type: functional; conditions: read-out: DIZ
Rhizopus arrhizus [15] = test: Antifungal activity against drug-susceptible Rhizopus oryzae UTHSC 04-1220 by broth microdilution method; assay type: functional; method in brief: as §4
Rhizopus arrhizus [16] = test: Antifungal activity against drug-susceptible Rhizopus oryzae UTHSC 05-1502 after 24 to 48 hrs; assay type: functional
Method in brief: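 Minimum fungicidal concentration: 20 µl from each microdilution well showing complete inhibition (optically clear) plated on potato dextrose agar, incubated 35°C for 24 to 48 h; MFC taken as lowest drug concentration giving no growth.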

Rhizopus arrhizus [17] = test: Antifungal activity against drug-intermediate Rhizopus oryzae UTHSC 04-3109 infected in OF1 mouse assessed as reduction in brain fungal load at 10-30 mg/kg, po bid treated 24 hrs after fungal infection; assay type: functional, organism-based
Method in brief: (§6)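 Tissue burden in immunosuppressed male OF1 mice, using cyclophosphamide 200 mg/kg i.p. plus 5-fluorouracil 150 mg/kg i.v. on day −1. Mice received 2 × 10^4 CFU i.v. by tail vein, then oral gavage at 10, 20 or 30 mg/kg BID from 24 h post-challenge, with ceftazidime cover; untreated controls. Groups of 10 were killed on day 4. Kidneys and brains were homogenized in 2 ml saline, serially diluted 10-fold, plated on PDA and counted after 24 h at 35°C.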

Rhizopus arrhizus [18] = test: Antifungal activity against drug-susceptible Rhizopus oryzae UTHSC 04-443 by broth microdilution method; assay type: functional; method in brief: as §4
Rhizopus arrhizus [19] = test: Antifungal activity against drug-susceptible Rhizopus oryzae UTHSC 03-299 at 5 ug by disk diffusion assay; assay type: functional; conditions: read-out: DIZ; method in brief: as §3
Rhizopus arrhizus [20] = test: Antifungal activity against drug-intermediate Rhizopus oryzae UTHSC 07-365 infected in OF1 mouse assessed as reduction in brain fungal load at 10-30 mg/kg, po bid treated 24 hrs after fungal infection; assay type: functional, organism-based; method in brief: as §6
Rhizopus arrhizus [21] = test: Antifungal activity against drug-susceptible Rhizopus oryzae UTHSC 06-3827 at 5 ug by disk diffusion assay; assay type: functional; conditions: read-out: DIZ; method in brief: as §5
Rhizopus arrhizus [22] = test: Antifungal activity against drug-susceptible Rhizopus oryzae UTHSC 06-329 by broth microdilution method; assay type: functional; method in brief: as §2
Rhizopus arrhizus [23] = test: Antifungal activity against drug-susceptible Rhizopus oryzae UTHSC 05-1502 by broth microdilution method; assay type: functional; method in brief: as §4
Rhizopus arrhizus [24] = test: Antifungal activity against drug-intermediate Rhizopus oryzae UTHSC 05-3032 infected in OF1 mouse assessed as increase in mouse survival at 20-30 mg/kg, po bid treated 24 hrs after fungal infection; assay type: functional, organism-based
Method in brief: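 Survival model in male OF1 mice, 30 g. Mice were immunosuppressed 1 day before infection with cyclophosphamide 200 mg/kg i.p. plus 5-fluorouracil 150 mg/kg i.v., then infected i.v. via lateral tail vein with 2 × 10^4 CFU in 0.2 ml saline. Oral gavage at 10, 20 or 30 mg/kg BID began 24 h post-challenge for 7 days. Ceftazidime 5 mg/day s.c. was given days 1–7. Groups of 10 were checked daily for 20 days; untreated controls.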

Rhizopus arrhizus [25] = test: Antifungal activity against drug-susceptible Rhizopus oryzae UTHSC 06-1301 after 24 to 48 hrs; assay type: functional
Method in brief: (§7)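 Minimum fungicidal concentration taken from the broth microdilution plates. From each well with complete inhibition (optically clear), 20 ul is plated on potato dextrose agar. Plates are incubated at 35°C for 24 to 48 h. The MFC is the lowest drug concentration giving no growth.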

Rhizopus arrhizus [26] = test: Antifungal activity against drug-susceptible Rhizopus oryzae UTHSC 06-434 after 24 to 48 hrs; assay type: functional; method in brief: as §7

CC[C@@H]([C@H](C)O)n1ncn(-c2ccc(N3CCN(c4ccc(OC[C@@H]5CO[C@@](Cn6cncn6)(c6ccc(F)cc6F)C5)cc4)CC3)cc2)c1=O [POSACONAZOLE]
MIC (Rhizopus arrhizus [1]): 2 µg/mL (≈ 2.85 µM)
zone of inhibition at 5 µg/disc (Rhizopus arrhizus [2]): 15 mm
MIC (Rhizopus arrhizus [3]): 1 µg/mL (≈ 1.43 µM)
MIC (Rhizopus arrhizus [4]): 0.5 µg/mL (≈ 0.713 µM)
MIC (Rhizopus arrhizus [5]): 2 µg/mL (≈ 2.85 µM)
Activity (Rhizopus arrhizus [6]): 30%
zone of inhibition at 5 µg/disc (Rhizopus arrhizus [7]): 22 mm
MFC (Rhizopus arrhizus [8]): 16 µg/mL (≈ 22.8 µM)
MIC (Rhizopus arrhizus [9]): 0.25 µg/mL (≈ 0.357 µM)
zone of inhibition at 5 µg/disc (Rhizopus arrhizus [10]): 25 mm
zone of inhibition at 5 µg/disc (Rhizopus arrhizus [11]): 20 mm
MIC (Rhizopus arrhizus [12]): 0.5 µg/mL (≈ 0.713 µM)
MIC (Rhizopus arrhizus [13]): 0.25 µg/mL (≈ 0.357 µM)
zone of inhibition at 5 µg/disc (Rhizopus arrhizus [14]): 17 mm
MIC (Rhizopus arrhizus [15]): 0.5 µg/mL (≈ 0.713 µM)
MFC (Rhizopus arrhizus [16]): 1 µg/mL (≈ 1.43 µM)
Activity (Rhizopus arrhizus [17]): inactive
MIC (Rhizopus arrhizus [18]): 0.5 µg/mL (≈ 0.713 µM)
zone of inhibition at 5 µg/disc (Rhizopus arrhizus [19]): 15 mm
Activity (Rhizopus arrhizus [20]): inactive
zone of inhibition at 5 µg/disc (Rhizopus arrhizus [21]): 18 mm
MIC (Rhizopus arrhizus [22]): 0.5 µg/mL (≈ 0.713 µM)
MIC (Rhizopus arrhizus [23]): 0.5 µg/mL (≈ 0.713 µM)
Activity (Rhizopus arrhizus [24]): Active
MFC (Rhizopus arrhizus [25]): 1 µg/mL (≈ 1.43 µM)
MFC (Rhizopus arrhizus [26]): 1 µg/mL (≈ 1.43 µM)
